The subject of one assay is E6SM. The experiment in a line: […] in E6SM cell cultures of human embryonic skin-muscle. It counts as functional. In general terms: Cytopathic effects are the visible damage that an infection or toxin causes in cultured cells.
For assay [1], the system named is Human alphaherpesvirus 1. Put plainly: Inhibitory activity against HSV-1 (McIntyre) replication in E6SM cell cultures of human embryonic skin-muscle. It counts as functional, organism-based. As to conditions: Human alphaherpesvirus 1, E6SM. The procedure, abridged: (§1)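 Confluent human embryonic skin-muscle (E6SM) cell cultures were infected with 100 CCID50 of virus. After 1 h adsorption, residual virus was removed and cultures were incubated with test compound at varying concentrations […]. Cytopathicity was scored once complete in infected control cultures. EC50 is the concentration that inhibits virus-induced cytopathicity by 50%.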

A short description of assay [2]: Inhibitory activity against HSV-1 (KOS) replication in E6SM cell cultures of human embryonic skin-muscle. It counts as functional, cell-based. As to conditions: Human alphaherpesvirus 1, E6SM. The procedure, abridged: as §1
Assay [3] can be described thus: Inhibitory activity against TK-deficient HSV-1 (KOS) replication in E6SM cell cultures of human embryonic skin-muscle. It counts as functional, cell-based. As to conditions: Human alphaherpesvirus 1, E6SM. The procedure, abridged: as §1
Assay [4] relates to Human alphaherpesvirus 1. Put plainly: Inhibitory activity against HSV-1 (F) replication in E6SM cell cultures of human embryonic skin-muscle. It counts as functional, organism-based. The note with it: Human alphaherpesvirus 1, E6SM. Put shortly:
as §1

Another assay concerns Vaccinia virus. The experiment in a line: Inhibitory activity against vaccinia virus (VV) replication in E6SM cell cultures of human embryonic skin-muscle. It counts as functional, organism-based. The note with it: Orthopoxvirus vaccinia. The procedure, abridged:
as §1

The subject of assay [5] is Vesicular stomatitis virus. The experiment in a line: Inhibitory activity against vesicular stomatitis virus (VSV) replication in E6SM cell cultures of human embryonic skin-muscle. The class given is functional, organism-based. The procedure, abridged:
as §1

≈ marks a conversion by molar mass, not a printed value.

Consider five molecules from ChEMBL document CHEMBL1135597, “A thymidine phosphorylase-stable analogue of BVDU with significant antiviral activity” (J Med Chem, 2002).

In the assay with E6SM, `O=c1[nH]c(=O)n([C@H]2C[C@H](O)[C@@H](CO)O2)cc1/C=C/Br` [BRIVUDINE] had an MCC above 400 µg/mL. In addition, the EC50 – broadly, the concentration at which the effect is half-maximal – in the assay with Human alphaherpesvirus 1 [1] was 0.026 µg/mL (≈ 0.078 µM); in assay [2] it was 0.026 µg/mL (≈ 0.078 µM); in assay [3], 240 µg/mL (≈ 720 µM); in the assay with Human alphaherpesvirus 1 [4], 0.026 µg/mL (≈ 0.078 µM); in the assay on Vaccinia virus, 1.9 µg/mL (≈ 5.7 µM); in assay [5] it was above 400 µg/mL.
Molecule `O=c1[nH]c(=O)n([C@@H]2CO[C@H](CO)C2)cc1/C=C/Br` gave an MCC in the assay with E6SM above 400 µg/mL. For the same molecule, the EC50 is 9.6 µg/mL (≈ 30.3 µM) in the assay on Human alphaherpesvirus 1 [1]; 2.6 µg/mL (≈ 8.2 µM) in assay [2]; above 400 µg/mL in assay [3]; 1.9 µg/mL (≈ 5.99 µM) in the assay with Human alphaherpesvirus 1 [4]; above 400 µg/mL with Vaccinia virus; above 400 µg/mL in assay [5].
In turn, `Nc1nc2c(ncn2COCCO)c(=O)[nH]1` [ACYCLOVIR] yielded an MCC in the assay on E6SM above 400 µg/mL. Moreover, the EC50 is 0.077 µg/mL (≈ 0.342 µM) with Human alphaherpesvirus 1 [1]; 0.077 µg/mL (≈ 0.342 µM) in assay [2]; 48 µg/mL (≈ 213 µM) in assay [3]; 0.077 µg/mL (≈ 0.342 µM) in the assay on Human alphaherpesvirus 1 [4]; above 400 µg/mL in the assay with Vaccinia virus; above 400 µg/mL in assay [5].
Molecule `NC(=O)c1ncn([C@@H]2O[C@H](CO)[C@@H](O)[C@H]2O)n1` [RIBAVIRIN] came in with an MCC with E6SM above 400 µg/mL. Besides, the concentration for a half-maximal effect (EC50) in the assay with Human alphaherpesvirus 1 [1] is 240 µg/mL (≈ 983 µM); in assay [2] it was 48 µg/mL (≈ 197 µM); in assay [3], 240 µg/mL (≈ 983 µM); in the assay on Human alphaherpesvirus 1 [4] it was 48 µg/mL (≈ 197 µM); in the assay with Vaccinia virus, 240 µg/mL (≈ 983 µM); in assay [5], above 400 µg/mL.
In turn, `Nc1nc2c(ncn2COC(CO)CO)c(=O)[nH]1` [GANCICLOVIR] yielded an MCC in the assay with E6SM above 100 µg/mL. The EC50 in the assay on Human alphaherpesvirus 1 [1] is 0.019 µg/mL (≈ 0.0744 µM); in assay [2], 0.019 µg/mL (≈ 0.0744 µM); in assay [3] it was 2.4 µg/mL (≈ 9.4 µM); in the assay on Human alphaherpesvirus 1 [4] it was 0.019 µg/mL (≈ 0.0744 µM); with Vaccinia virus, above 100 µg/mL; in assay [5], above 100 µg/mL.
